In ChEMBL document CHEMBL4145543, “Synthesis and pharmacological evaluation of 6,7-dimethoxy-1,2,3,4-tetrahydroisoquinoline derivatives as sigma-2 receptor ligands” (Eur J Med Chem, 2018):

Test system: Huh-7
Test: Cytotoxicity against human HuH7 cells after 48 hrs by CCK8 assay
Format: functional, cell-based
Details: Huh-7, 48 h
Method in brief: (§1)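 Exponentially growing Huh7 or KYSE-140 cells seeded at 4,000 cells/well, adhered overnight, then exposed to 6 concentrations for 48 h; DMSO vehicle control. CCK-8 added, 2 h at 37 °C in dark, absorbance at 450 nm. Viability as percent of control OD; IC50 by curve fitting, at least three experiments.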

Row | SMILES | IC50 [nM]
1 | COc1ccc(C(=O)CCN2CCc3cc(OC)c(OC)cc3C2)c(C)c1 | 42800
2 | COc1ccc(C(=O)CCN2CCc3cc(OC)c(OC)cc3C2)c(OC)c1 | 75300
3 | COc1ccc(C(O)CN2CCc3cc(OC)c(OC)cc3C2)c(OC)c1 (configuration not stated) | > 100
4 | COc1ccc(C(O)CCN2CCc3cc(OC)c(OC)cc3C2)c(OC)c1 (configuration not stated) | 45900
5 | COc1ccc(C(=O)CN2CCc3cc(OC)c(OC)cc3C2)c(OC)c1 | > 100
6 | COc1ccc(C(O)CCN2CCc3cc(OC)c(OC)cc3C2)c(C)c1 (configuration not stated) | > 100
7 | COc1cc2c(cc1OC)CN(CCn1cnc3cc(Cl)c([N+](=O)[O-])cc3c1=O)CC2 | > 100
8 | COc1cc2c(cc1OC)CN(CCC(=O)c1c(C)c(OC)c(OC)c(OC)c1O)CC2 | 81600
9 | COc1cc2c(cc1OC)CN(CCCn1cnc3cc(Cl)c([N+](=O)[O-])cc3c1=O)CC2 | > 100
10 | COc1cc2c(cc1OC)CN(CCCn1cnc3cc(OC)c(OC)cc3c1=O)CC2 | > 100

Molecular target: T1, Sigma intracellular receptor 2 (Rattus norvegicus, UniProt Q5U3Y7)
T1 sequence (Q5U3Y7 whole entry): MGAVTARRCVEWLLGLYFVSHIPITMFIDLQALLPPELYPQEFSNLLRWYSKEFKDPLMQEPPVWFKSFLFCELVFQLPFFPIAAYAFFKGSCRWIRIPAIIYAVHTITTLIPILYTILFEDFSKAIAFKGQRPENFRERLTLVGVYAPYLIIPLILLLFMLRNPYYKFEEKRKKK
Test: Displacement of [3H]DTG from sigma-2 receptor in Sprague-Dawley rat liver membranes after 120 mins in presence of (+)-pentazocine by microbeta scintillation counting method
Format: cell membranes, Membrane
Details: not given

Row | SMILES | Ki [nM]
11 | COc1cc2c(cc1OC)CN(CCn1cnc3cc(Cl)c([N+](=O)[O-])cc3c1=O)CC2 | > 1000
12 | COc1cc2c(cc1OC)CN(CCC(=O)c1c(C)c(OC)c(OC)c(OC)c1O)CC2 | > 1000
13 | COc1cc2c(cc1OC)CN(CCCn1cnc3cc(Cl)c([N+](=O)[O-])cc3c1=O)CC2 | > 1000
14 | COc1cc2c(cc1OC)CN(CCCn1cnc3cc(OC)c(OC)cc3c1=O)CC2 | 13.9

Results, then the compound that gave them:

Row | Ki [nM] | SMILES
15 | 23.7 | COc1ccc(C(=O)CCN2CCc3cc(OC)c(OC)cc3C2)c(C)c1
16 | 68.1 | COc1ccc(C(=O)CCN2CCc3cc(OC)c(OC)cc3C2)c(OC)c1
17 | 62 | COc1ccc(C(O)CN2CCc3cc(OC)c(OC)cc3C2)c(OC)c1 (configuration not stated)
18 | 30.2 | COc1ccc(C(O)CCN2CCc3cc(OC)c(OC)cc3C2)c(OC)c1 (configuration not stated)
19 | 53.8 | COc1ccc(C(=O)CN2CCc3cc(OC)c(OC)cc3C2)c(OC)c1
20 | 18.2 | COc1ccc(C(O)CCN2CCc3cc(OC)c(OC)cc3C2)c(C)c1 (configuration not stated)

Molecular target: T2, Sigma intracellular receptor 2 (Rattus norvegicus) (UniProt Q5U3Y7)
T2 sequence (whole entry): T1 sequence (Q5U3Y7 whole entry)
Test: Displacement of [3H]DTG from sigma-2 receptor in Sprague-Dawley rat liver membranes at 1 uM after 120 mins in presence of (+)-pentazocine by microbeta scintillation counting method relative to control
Format: cell membranes
Details: Membrane
Method in brief: (§2)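 Single-point screen at 1 µM for displacement of [3H](+)-pentazocine (sigma-1, guinea pig brain membranes) or [3H]-DTG (sigma-2, rat liver membranes, with 100 nM (+)-pentazocine); 25 °C, pH 8.0 Tris buffer. Hits were defined as >50% displacement.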

Row | SMILES | inhibition [%]
21 | COc1cc2c(cc1OC)CN(CCn1cnc3cc(Cl)c([N+](=O)[O-])cc3c1=O)CC2 | > 50
22 | COc1cc2c(cc1OC)CN(CCC(=O)c1c(C)c(OC)c(OC)c(OC)c1O)CC2 | > 50
23 | COc1cc2c(cc1OC)CN(CCCn1cnc3cc(Cl)c([N+](=O)[O-])cc3c1=O)CC2 | > 50
24 | COc1cc2c(cc1OC)CN(CCCn1cnc3cc(OC)c(OC)cc3c1=O)CC2 | > 50

Further lines, results first:

Row | inhibition [%] | SMILES
25 | > 50 | COc1ccc(C(=O)CCN2CCc3cc(OC)c(OC)cc3C2)c(C)c1
26 | > 50 | COc1ccc(C(=O)CCN2CCc3cc(OC)c(OC)cc3C2)c(OC)c1
27 | > 50 | COc1ccc(C(O)CN2CCc3cc(OC)c(OC)cc3C2)c(OC)c1 (configuration not stated)
28 | > 50 | COc1ccc(C(O)CCN2CCc3cc(OC)c(OC)cc3C2)c(OC)c1 (configuration not stated)
29 | > 50 | COc1ccc(C(=O)CN2CCc3cc(OC)c(OC)cc3C2)c(OC)c1
30 | > 50 | COc1ccc(C(O)CCN2CCc3cc(OC)c(OC)cc3C2)c(C)c1 (configuration not stated)

Test system: KYSE-140
Test: Cytotoxicity against human KYSE-140 cells after 48 hrs by CCK8 assay
Format: functional, cell-based
Details: KYSE-140, 48 h
Method in brief: as §1

Row | SMILES | IC50 [nM]
31 | COc1ccc(C(=O)CCN2CCc3cc(OC)c(OC)cc3C2)c(C)c1 | 60100
32 | COc1ccc(C(=O)CCN2CCc3cc(OC)c(OC)cc3C2)c(OC)c1 | > 100
33 | COc1ccc(C(O)CN2CCc3cc(OC)c(OC)cc3C2)c(OC)c1 (configuration not stated) | > 100
34 | COc1ccc(C(O)CCN2CCc3cc(OC)c(OC)cc3C2)c(OC)c1 (configuration not stated) | 26100
35 | COc1ccc(C(=O)CN2CCc3cc(OC)c(OC)cc3C2)c(OC)c1 | > 100
36 | COc1ccc(C(O)CCN2CCc3cc(OC)c(OC)cc3C2)c(C)c1 (configuration not stated) | > 100
37 | COc1cc2c(cc1OC)CN(CCn1cnc3cc(Cl)c([N+](=O)[O-])cc3c1=O)CC2 | > 100
38 | COc1cc2c(cc1OC)CN(CCC(=O)c1c(C)c(OC)c(OC)c(OC)c1O)CC2 | 93700
39 | COc1cc2c(cc1OC)CN(CCCn1cnc3cc(Cl)c([N+](=O)[O-])cc3c1=O)CC2 | > 100
40 | COc1cc2c(cc1OC)CN(CCCn1cnc3cc(OC)c(OC)cc3c1=O)CC2 | > 100

Molecular target: Sigma non-opioid intracellular receptor 1 (Cavia porcellus) (UniProt Q60492)
Sequence (Q60492 whole entry): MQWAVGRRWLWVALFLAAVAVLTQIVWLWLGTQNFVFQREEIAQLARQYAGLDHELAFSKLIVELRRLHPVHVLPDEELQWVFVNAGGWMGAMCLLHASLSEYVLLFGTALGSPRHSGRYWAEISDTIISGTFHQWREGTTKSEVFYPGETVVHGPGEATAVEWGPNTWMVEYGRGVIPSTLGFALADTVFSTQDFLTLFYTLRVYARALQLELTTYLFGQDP
Test: Displacement of [3H]-(+)-pentazocine from sigma-1 receptor in guinea pig brain membranes at 1 uM after 120 mins by microbeta scintillation counting method relative to control
Format: cell membranes
Details: Membrane
Method in brief: as §2

Row | SMILES | inhibition [%]
41 | COc1cc2c(cc1OC)CN(CCn1cnc3cc(Cl)c([N+](=O)[O-])cc3c1=O)CC2 | > 50
42 | COc1cc2c(cc1OC)CN(CCC(=O)c1c(C)c(OC)c(OC)c(OC)c1O)CC2 | > 50
43 | COc1cc2c(cc1OC)CN(CCCn1cnc3cc(Cl)c([N+](=O)[O-])cc3c1=O)CC2 | > 50
44 | COc1cc2c(cc1OC)CN(CCCn1cnc3cc(OC)c(OC)cc3c1=O)CC2 | > 50

The next lines start with the values.

Row | inhibition [%] | SMILES
45 | > 50 | COc1ccc(C(=O)CCN2CCc3cc(OC)c(OC)cc3C2)c(C)c1
46 | > 50 | COc1ccc(C(=O)CCN2CCc3cc(OC)c(OC)cc3C2)c(OC)c1
47 | > 50 | COc1ccc(C(O)CN2CCc3cc(OC)c(OC)cc3C2)c(OC)c1 (configuration not stated)
48 | > 50 | COc1ccc(C(O)CCN2CCc3cc(OC)c(OC)cc3C2)c(OC)c1 (configuration not stated)
49 | > 50 | COc1ccc(C(=O)CN2CCc3cc(OC)c(OC)cc3C2)c(OC)c1
50 | > 50 | COc1ccc(C(O)CCN2CCc3cc(OC)c(OC)cc3C2)c(C)c1 (configuration not stated)

Test system: not listed separately
Test: Selectivity ratio of Ki for sigma-1 receptor in guinea pig brain membranes to Ki for sigma-2 receptor in Sprague-Dawley rat liver membranes
Format: cell membranes
Details: not given

Row | Ratio Ki | SMILES
51 | 0.5 | COc1ccc(C(=O)CCN2CCc3cc(OC)c(OC)cc3C2)c(C)c1
52 | > 14 | COc1ccc(C(=O)CCN2CCc3cc(OC)c(OC)cc3C2)c(OC)c1
53 | > 16 | COc1ccc(C(O)CN2CCc3cc(OC)c(OC)cc3C2)c(OC)c1 (configuration not stated)
54 | > 33 | COc1ccc(C(O)CCN2CCc3cc(OC)c(OC)cc3C2)c(OC)c1 (configuration not stated)
55 | > 18 | COc1ccc(C(=O)CN2CCc3cc(OC)c(OC)cc3C2)c(OC)c1
56 | > 55 | COc1ccc(C(O)CCN2CCc3cc(OC)c(OC)cc3C2)c(C)c1 (configuration not stated)
57 | > 71.9 | COc1cc2c(cc1OC)CN(CCCn1cnc3cc(OC)c(OC)cc3c1=O)CC2

Molecular target: Sigma non-opioid intracellular receptor 1 (Cavia porcellus, UniProt Q60492)
Sequence (Q60492 whole entry): as above
Test: Displacement of [3H]-(+)-pentazocine from sigma-1 receptor in guinea pig brain membranes after 120 mins by microbeta scintillation counting method
Format: cell membranes, Membrane
Details: not given
Method in brief: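 Guinea pig brain membranes (frozen brains minus cerebellum; 300 µg) incubated with 6 nM [3H]-(+)-pentazocine stock (~42 Ci/mmol), 50 mM Tris-HCl pH 8.0, 25 °C, 120 min. Compounds from ethanol, 0.1-1000 nM, 10 points. Ice-cold 10 mM Tris stop, GF/B filtration, scintillation counting. Nonspecific defined with (+)-pentazocine or haloperidol (10 µM).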

Row | SMILES | Ki [nM]
58 | COc1cc2c(cc1OC)CN(CCn1cnc3cc(Cl)c([N+](=O)[O-])cc3c1=O)CC2 | > 1000
59 | COc1cc2c(cc1OC)CN(CCC(=O)c1c(C)c(OC)c(OC)c(OC)c1O)CC2 | > 1000
60 | COc1cc2c(cc1OC)CN(CCCn1cnc3cc(Cl)c([N+](=O)[O-])cc3c1=O)CC2 | > 1000
61 | COc1cc2c(cc1OC)CN(CCCn1cnc3cc(OC)c(OC)cc3c1=O)CC2 | > 1000

Further lines, results first:

Row | Ki [nM] | SMILES
62 | 13.3 | COc1ccc(C(=O)CCN2CCc3cc(OC)c(OC)cc3C2)c(C)c1
63 | > 1000 | COc1ccc(C(=O)CCN2CCc3cc(OC)c(OC)cc3C2)c(OC)c1
64 | > 1000 | COc1ccc(C(O)CN2CCc3cc(OC)c(OC)cc3C2)c(OC)c1 (configuration not stated)
65 | > 1000 | COc1ccc(C(O)CCN2CCc3cc(OC)c(OC)cc3C2)c(OC)c1 (configuration not stated)
66 | > 1000 | COc1ccc(C(=O)CN2CCc3cc(OC)c(OC)cc3C2)c(OC)c1
67 | > 1000 | COc1ccc(C(O)CCN2CCc3cc(OC)c(OC)cc3C2)c(C)c1 (configuration not stated)
